Compound activity: PubChem, several laboratories
Only some compounds are listed: those with a hit (about 2.1% of all), similar ones and a draw of the others.
TNAP act mid DEA: human TNAP enzyme activators, primary screen, biochemical, luminescent, intermediate phosphate acceptor level | 64,000 tested, under 10 active | AID 813, 2007 | Alkaline phosphatase, tissue-nonspecific isozyme (Homo sapiens), P05186 | activation factor at 20 µM | purified TNAP, CDP-star luminescence, 100 mM DEA, 30 min; active compounds read high; scale: 0 levamisole-inhibited, 1 vehicle-only enzyme;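 active = activation factor of at least 2 at 20 µM, relative to controls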
MT1-MMP txn act: MT1-MMP promoter reporter activation – cell-based, luciferase luminescence, primary screen | AID 750, 2007 | 86,000 compounds, 0.16% hits | activation factor at 10 µM | HT1080 MT1-MMP promoter luciferase reporter, overnight; active compounds read high;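 active = activation factor of at least 2 for MT1-MMP transcription at 10 µM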
Mac1 fbg enh: enhancers of CD11b/CD18 adhesion to fibrinogen, primary screen, K562 cells, luminescence | Integrin beta-2 (Homo sapiens) + Integrin alpha-M (Homo sapiens), P05107+P11215 | activation, % at 10 µM | ATPlite luminescence | 93,000 compounds, 0.07% hits;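 active = 10 µM primary screen giving 50% or more activity, confirmed by 40% or more on retest at that dose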
Mac1 fbg inh: inhibitors of CD11b/CD18 adhesion to fibrinogen, primary screen, K562 cells, luminescence | Integrin beta-2 (Homo sapiens) + Integrin alpha-M (Homo sapiens), P05107+P11215 | ATPlite luminescence; Mn2+ added to activate the integrin | inhibition, % at 10 µM | 93,000 compounds, 0.54% hits | AID 1497, 2009;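 active = primary inhibition of 50% or more at 10 µM, then 40% or more on retest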
RORa activator: activators of orphan receptor RORA, primary screen, cell-based, luminescence; Nuclear receptor ROR-alpha (Homo sapiens), P35398; CHO-K1 Gal4-RORA LBD luciferase reporter; percent increase over mock-subtracted basal signal; activation, % at 10 µM; 65,000 compounds, 1.5% hits;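 active = activation above the mean of all tested compounds plus 3 SD, cut at about 49% in these data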;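 also: 0% = DMSO-treated RORA cells and 100% = added signal equal to DMSO minus mock-transfected cells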
SF1 activator: activators of human SF-1, primary screen, cell-based, CHO-K1, Gal4-SF-1 LBD, luciferase luminescence; CHO-K1 Gal4-SF-1 LBD luciferase reporter; % increase over DMSO SF-1-specific signal; activation, % at 10 µM; 65,000 compounds, 1.9% hits;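 active = activation above the mean activation of all tested compounds plus 3 SD, cut at about 50% in these data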
Target sequence (Q13285 whole entry, looked up, the tested form may be a part): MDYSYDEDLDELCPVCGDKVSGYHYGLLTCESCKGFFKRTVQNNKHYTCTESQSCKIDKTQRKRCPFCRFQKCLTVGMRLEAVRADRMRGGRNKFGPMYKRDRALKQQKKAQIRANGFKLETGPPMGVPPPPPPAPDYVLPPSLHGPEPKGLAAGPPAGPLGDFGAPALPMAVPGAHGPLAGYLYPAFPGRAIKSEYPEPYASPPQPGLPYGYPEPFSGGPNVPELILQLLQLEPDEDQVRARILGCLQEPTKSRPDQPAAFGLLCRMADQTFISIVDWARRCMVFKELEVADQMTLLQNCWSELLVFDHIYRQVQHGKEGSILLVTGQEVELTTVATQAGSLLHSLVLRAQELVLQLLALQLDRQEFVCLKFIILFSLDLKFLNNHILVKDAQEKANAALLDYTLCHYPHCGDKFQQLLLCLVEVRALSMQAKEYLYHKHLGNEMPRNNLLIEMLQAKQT
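material = CHO-K1 cells with Gal4–hSF-1 LBD chimera plus Gal4-driven luciferase | compound = 10 µM single point, 1% DMSO | incubation = 20 h compound exposure at 37 °C after 1 h cell settling | measured by = SteadyLite luciferase luminescence | evaluation = percent activation relative to DMSO median and mock-transfected background | control set = DMSO negative control and −SF1 background wells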
* hit, by the source's call; nt = no result shown; ! = not active in a repeat.

SMILES	TNAP act mid DEA	MT1-MMP txn act	Mac1 fbg enh	Mac1 fbg inh	RORa activator	SF1 activator
CCOC(=O)C1=C(COc2ccccc2)NC(=O)NC1c1ccc(C#N)cc1 (centres undefined)	nt	1.1	nt	nt	nt	nt
COc1ccc(-c2cc(C(=O)N3CCN(c4ccccn4)CC3)c3ccccc3n2)cc1	0.9	1.8	-6	44	74*	90*
COC(=O)N1CC=CC1(C)C(=O)NCCN1CCOCC1 (centres undefined)	nt	1	nt	nt	nt	nt
Cc1ccc(C2CC(C(F)F)n3ncc(C(=O)Nc4c(C)nn(Cc5c(F)cccc5Cl)c4C)c3N2)cc1 (centres undefined)	nt	1.3	nt	nt	nt	nt
CC(=O)N1C2(C=CC1(C)C(=O)NCc1cc(F)cc(C(F)(F)F)c1)CCCCC2 (centres undefined)	nt	1.1	nt	nt	nt	nt
CN1CCc2nc3sc(C(=O)C45CC6CC(CC(C6)C4)C5)c(N)c3cc2C1	nt	nt	118*	13	nt	nt
Nc1nc(-c2cccs2)cs1	nt	1.4	2	-4	nt	nt
CCC/C=C(\CCC)C(NS(=O)(=O)c1ccc(C(F)(F)F)cc1)c1ccc(-c2ccccc2)cc1 (centres undefined)	nt	1.2	nt	nt	nt	nt
Cc1c(C(=O)NC2CCCc3ccccc32)oc2ccc(S(=O)(=O)N3CCOCC3)cc12 (centres undefined)	0.8	nt	57*	8	20	12
CCOC(=O)N1CCN(c2cc(C)c(C(C)=O)cc2F)CC1	1	1	-2	0	15	-14
COc1ccc2nc(N3CCCC3)c(C#N)cc2c1	1.2	1.3	-2	-19	14	9
O=C(Nc1ccc(CN2CCCCC2)cc1)c1ccc2c(c1)OCO2	1	1.5	-3	14	5	6
CCCCCCCCC[n+]1cccc2c3ccccc3ccc21	nt	nt	-10	106*	nt	nt
CCCn1c(CCC(=O)Nc2ccccc2Cc2ccccc2)nc2cc(S(=O)(=O)N3CCOCC3)ccc21	nt	nt	-4	-3	nt	nt
COc1ccc(S(=O)(=O)N2CCCCC2)cc1	nt	1.1	0	8	nt	nt
O=C(NCCN1CCOCC1)c1cc(-c2cccs2)on1	0.9	1.2	nt	nt	68*	35
COCCNC(=O)CSc1nnc(CCCN2C(=O)c3cccc4cccc(c34)C2=O)n1-c1ccccc1	nt	nt	2	7	nt	nt
Cc1cccc(NC(=O)NCCN2C(=O)C3C4C=CC(C4)C3C2=O)c1 (centres undefined)	1	1.2	2	-7	15	1
CCCc1cc(C(=O)NCc2cccs2)no1	0.9	1.6	-2	-11	37	50*
CCOC(=O)c1cnn2c(C)cc(-c3ccccc3)nc12	0.9	1.6	1	-30	43	65*
O=C(c1cc2c(s1)-c1ccccc1OC2)N1CCN(c2ccccc2)CC1	nt	nt	-2	6	nt	nt
CCOc1ccc(NC(=O)c2ccccc2O)cc1	1	0.9	nt	nt	-8	-6
O=C(NCC1CCCO1)c1ccc2nc(N3CCCCC3)sc2c1 (centres undefined)	0.9	1.5	-3	1	59*	54*
O=C(Nc1ccc(CN2CCOCC2)cc1)c1cc2ccccc2o1	0.9	0.6	-3	14	10	86*
CCCCOc1ccc(C(=O)Nc2cccc(C)n2)cc1	0.9	0.8	-4	45	55*	59*
SMILES	TNAP act mid DEA	MT1-MMP txn act	Mac1 fbg enh	Mac1 fbg inh	RORa activator	SF1 activator
Cc1cc(N)n2ncc(-c3ccc(Cl)cc3)c2n1	nt	1.8	nt	nt	nt	nt
CS(=O)(=O)NN1C(=O)c2ccccc2NC1c1c[nH]c2ccccc12 (centres undefined)	nt	nt	2	-4	nt	nt
COc1cccc(S(=O)(=O)NCc2ccc(C(=O)Nc3cccc(Cl)c3)cc2)c1	nt	nt	1	55*	nt	nt
c1ccn2c(SCc3ccc4c(c3)OCCO4)nnc2c1	0.9	1.5	0	-20	57*	40
O=C(NCCc1cn2ccsc2n1)C1CCCCC1	0.9	1.1	-1	2	-9	1
COc1ccc(N(CC(=O)Nc2cc(C)ccc2OC)S(=O)(=O)c2c(C)noc2C)cc1	0.9	1.2	-1	7	24	54*
Cc1ccc(-n2nc3c(c2NC(=O)c2c(-c4ccccc4Cl)noc2C)CSC3)cc1	0.9	1.1	72*	1	-27	-3
Cc1ccc(NC(=O)c2cc(N(C)C)ccc2[P+](=O)O)cc1	1	1.4	-2	-11	69*	14
O=c1c2ccc(Cl)cc2nc(-c2cccc(C(F)(F)F)c2)n1O	nt	nt	-8	69*	nt	nt
CCn1nccc1C(=O)Nc1ccc(Cl)cc1Cl	0.9	1.3	4	-4	31	67*
COC(=O)c1ccc(C(NC(=O)OCc2ccccc2)/C(F)=C/[C@@H](C)C(=O)Nc2ccc(OC)cc2)cc1 (some centres undefined)	nt	1.2	nt	nt	nt	nt
CC1(C)CC2CC(C)(CN2C(=O)COC(=O)CNC(=O)c2ccc(Cl)c(Cl)c2)C1 (centres undefined)	nt	nt	1	18	nt	nt
Cc1ccc(-c2cc(C(=O)NCc3cccs3)no2)cc1	0.9	1.3	9	2	59*	60*
COC(=O)c1ccc(COc2ccccc2/C=N/NS(=O)(=O)c2ccc(C)cc2)cc1	nt	nt	3	-8	nt	nt
O=c1c2c3c(sc2ncn1/N=C/c1ccco1)CCCC3	0.9	1.1	-3	-2	6	1
O=c1[nH]c2ccccc2c2nc3ccccn3c12	1	1.7	-1	-1	11	65*
O=C(NCCn1ccc2ccccc21)c1ccc(S(=O)(=O)N2CCCCC2)cc1	0.9	1.1	-2	-36	-2	3
O=C(Nc1sc2c(c1C(=O)O)CCCCC2)c1ccco1	1	0.9	-4	4	62*	57*
C=CCNc1ncnc2c1cnn2-c1cccc(C)c1	1	1.2	2	4	55*	42
CC12CC(c3ccccc3O1)N(C(=O)c1ccco1)C(=S)N2c1ccc(F)cc1 (centres undefined)	nt	1.1	-4	5	nt	nt
CCOc1cc(/C=C2/C(=N)N3OC(C)=CC3=NC2=O)ccc1OCCOc1ccccc1	nt	1	0	-1	nt	nt
Cc1ccccc1Nc1nn2c(=O)c3ccccc3nc2s1	0.8	1.4	-4	-3	43	73*
c1ccc(-c2onc3cc4c(cc23)OCCO4)cc1	0.9	1.6	-4	13	74*	28
Cc1ccc(S(=O)(=O)N2C(=S)SCC2(C)C)cc1	0.9	1	-4	-13	-19	-16
COC(=O)Nc1ccc(Oc2ccccc2)cc1	0.9	1.1	0	-16	-6	4
SMILES	TNAP act mid DEA	MT1-MMP txn act	Mac1 fbg enh	Mac1 fbg inh	RORa activator	SF1 activator
COC(=O)N1C2(C=CC1(C)C(=O)NCc1ccccn1)CCCCC2 (centres undefined)	nt	1.1	nt	nt	nt	nt
CCn1ncc(CNC(=O)c2cccc([N+](=O)[O-])c2)c1C	nt	nt	-5	-3	nt	nt
CCCn1cnc2c(cnn2-c2ccc(F)cc2)c1=O	0.9	1.5	nt	nt	34	52*
COC(=O)C1=C(COc2ccccc2)NC(=O)NC1c1ccc2ccccc2c1 (centres undefined)	nt	1.1	nt	nt	nt	nt
O=C(CSc1nnnn1-c1ccccc1)NC(=O)Nc1ccc2c(c1)OCCO2	0.8	1.6	-3	10	52*	72*
CCC(C)Sc1nc(O)c(Cc2ccccc2)c(=O)[nH]1 (centres undefined)	nt	1	-5	4	nt	nt
COC(=O)c1ccc(C(NC(=O)OCc2ccccc2)/C(F)=C/[C@@H](C)C(=O)NCCc2c[nH]c3ccc(OC)cc23)cc1 (some centres undefined)	nt	1.2	nt	nt	nt	nt
